Measured values reported in ChEMBL document CHEMBL4765483 (J Med Chem, 2021).
Active and inactive are the calls of the source. No cut-off for these calls is given here.

What was measured:
PC-3 [1] = experiment: Antimigratory activity in human PC-3 cells assessed as reduction in cell migration at Ki level incubated for 72 hrs by crystal violet staining based confocal microscopy; type: functional
In short: (§1)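 Transwell migration, 8.0 μm pore polycarbonate membrane; 10⁵ cells seeded in serum-free medium in upper chamber, complete medium with 10% FBS below. Cells kept in RPMI 1640, 10% FBS. Migration scored after 72 h without or with treatment; migrated cells fixed in 4% paraformaldehyde, crystal violet stained, counted in five random fields; at least three chambers from three experiments.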

PC-3 [2] = experiment: Antimetastatic activity in human PC-3 cells assessed as effect on cell shape at Ki level incubated for 72 hrs by confocal laser scanning microscopy; type: functional, cell-based
DU-145 = experiment: Antimigratory activity in human DU-145 cells assessed as reduction in cell migration at Ki level incubated for 72 hrs by crystal violet staining based confocal microscopy; type: functional; in short: as §1
PC-3 [3] = experiment: Antimetastatic activity in human PC-3 cells assessed as induction of actin skeleton reorganization at Ki level incubated for 72 hrs by confocal laser scanning microscopy; type: functional, cell-based
LNCaP = experiment: Antimigratory activity in human LNCaP cells assessed as reduction in cell migration at Ki level incubated for 72 hrs by crystal violet staining based confocal microscopy; type: functional; in short: as §1
[4] = molecular target: Adenosine receptor A2a (Homo sapiens) (UniProt P29274); experiment: Displacement of [3H]ZM2421385 from adenosine A2A receptor expressed in human HeLa cell membranes at 1 uM incubated for 30 mins by scintillation counting method; settings: Cell membrane
Sequence of Adenosine receptor A2a (Homo sapiens) (P29274 whole entry): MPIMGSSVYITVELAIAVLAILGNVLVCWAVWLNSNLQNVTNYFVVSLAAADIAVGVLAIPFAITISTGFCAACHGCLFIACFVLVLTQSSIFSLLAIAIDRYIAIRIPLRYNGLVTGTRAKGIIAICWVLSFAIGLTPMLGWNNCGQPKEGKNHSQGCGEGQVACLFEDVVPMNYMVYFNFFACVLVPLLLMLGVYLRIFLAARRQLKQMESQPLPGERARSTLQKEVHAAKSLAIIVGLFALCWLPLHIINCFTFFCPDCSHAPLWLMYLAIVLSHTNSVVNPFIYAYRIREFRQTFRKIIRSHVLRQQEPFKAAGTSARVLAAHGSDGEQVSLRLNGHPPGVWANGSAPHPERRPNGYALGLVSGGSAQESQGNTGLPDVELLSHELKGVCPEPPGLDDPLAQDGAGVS

Adenosine receptor A2b = molecular target: T1, Adenosine receptor A2b (Homo sapiens, UniProt P29275); experiment: Displacement of [3H]DPCPX from human adenosine A2B receptor expressed in HEK293 cell membranes incubated for 30 mins by scintillation counting method; set-up: species or system Cell membrane
T1 sequence (P29275 whole entry): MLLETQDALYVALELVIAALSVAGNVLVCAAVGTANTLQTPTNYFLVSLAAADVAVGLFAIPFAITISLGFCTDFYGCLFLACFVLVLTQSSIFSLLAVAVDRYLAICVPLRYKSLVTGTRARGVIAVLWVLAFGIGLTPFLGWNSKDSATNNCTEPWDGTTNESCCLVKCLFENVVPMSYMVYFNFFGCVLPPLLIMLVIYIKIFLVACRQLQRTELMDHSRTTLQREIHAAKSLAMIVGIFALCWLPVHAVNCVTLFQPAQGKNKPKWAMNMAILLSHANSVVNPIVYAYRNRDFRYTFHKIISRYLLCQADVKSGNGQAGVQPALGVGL

[5] = molecular target: T2, Adenosine receptor A1 (Homo sapiens) (UniProt P30542); experiment: Displacement of [3H]DPCPX from human adenosine A1 receptor expressed in CHO cell membranes at 1 uM incubated for 60 mins by scintillation counting method; settings: Cell membrane
T2 sequence (whole entry): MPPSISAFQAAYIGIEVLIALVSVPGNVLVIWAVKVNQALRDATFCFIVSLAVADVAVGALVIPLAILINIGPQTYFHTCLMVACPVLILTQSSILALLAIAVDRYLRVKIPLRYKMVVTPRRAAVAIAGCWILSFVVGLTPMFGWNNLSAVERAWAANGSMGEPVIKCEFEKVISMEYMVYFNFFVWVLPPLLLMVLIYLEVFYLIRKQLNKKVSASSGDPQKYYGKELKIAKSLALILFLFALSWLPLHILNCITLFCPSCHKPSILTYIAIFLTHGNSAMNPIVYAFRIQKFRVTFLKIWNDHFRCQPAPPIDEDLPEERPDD

[6] = molecular target: T3, Adenosine receptor A3 (Homo sapiens) (UniProt P0DMS8); experiment: Displacement of [3H]NECA from adenosine A3 receptor expressed in human HeLa cell membranes at 1 uM incubated for 180 mins by scintillation counting method; settings: Cell membrane
T3 sequence (whole entry): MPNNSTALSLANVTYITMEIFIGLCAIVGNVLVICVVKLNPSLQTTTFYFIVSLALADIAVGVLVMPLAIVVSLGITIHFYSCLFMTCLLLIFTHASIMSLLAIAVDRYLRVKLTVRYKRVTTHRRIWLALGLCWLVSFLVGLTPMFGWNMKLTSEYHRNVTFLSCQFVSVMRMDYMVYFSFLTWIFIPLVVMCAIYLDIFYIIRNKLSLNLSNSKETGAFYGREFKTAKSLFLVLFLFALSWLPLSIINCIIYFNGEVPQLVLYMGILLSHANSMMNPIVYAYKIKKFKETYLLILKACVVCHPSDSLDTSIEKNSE
In short: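 hA3AR in HeLa membranes (3 pmol/mg protein) with 10 nM [3H]NECA (KD 8.7 nM); nonspecific binding with 100 μM R-PIA; incubated 180 min at 25 °C, washed, filtered, radioactivity counted.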

Adenosine receptor A1 = molecular target: T4, Adenosine receptor A1 (Homo sapiens, UniProt P30542); experiment: Displacement of [3H]DPCPX from human adenosine A1 receptor expressed in CHO cell membranes incubated for 60 mins by scintillation counting method; set-up: species or system Cell membrane
T4 sequence (P30542 whole entry): T2 sequence (whole entry)

[7] = molecular target: T5, Adenosine receptor A2b (Homo sapiens) (UniProt P29275); experiment: Displacement of [3H]DPCPX from human adenosine A2B receptor expressed in HEK293 cell membranes at 1 uM incubated for 30 mins by scintillation counting method; settings: Cell membrane, filed as antagonist
T5 sequence (whole entry): T1 sequence (P29275 whole entry)

SMILES	inhibition [4] [%]	Ki (Adenosine receptor A2b) [nM]	inhibition [5] [%]	inhibition [6] [%]	Ki (Adenosine receptor A1) [nM]	inhibition [7] [%]	Activity (PC-3 [1])	Activity (PC-3 [2])	Activity (DU-145)	Activity (PC-3 [3])	Activity (LNCaP)
CCCn1c(=O)[nH]c2nc(-c3ccc(S(=O)(=O)N4CCN(c5ccc(Cl)cc5)CC4)cc3)[nH]c2c1=O	–	–	–	–	–	–	Active	Active	Active	Active	Active
COC(=O)C1=C(C)N=C(S)NC1c1ccco1 (racemic)	20	984	11	1	–	–	–	–	–	–	–
CC1=C(C(=O)CC(C)C)C(c2ccoc2)NC(=O)N1 (racemic)	20	1010	23	18	–	–	–	–	–	–	–
CCC(C)OC(=O)C1=C(C)NC(=O)NC1c1ccco1 (racemic)	1	84.3	6	3	–	–	–	–	–	–	–
CCC(C)OC(=O)C1=C(C)NC(=O)NC1c1ccoc1 (racemic)	1	201	13	11	–	–	–	–	–	–	–
CC1=C(C(=O)C2CC2)C(c2ccco2)NC(=O)N1 (racemic)	2	1060	2	7	–	–	–	–	–	–	–
CC1=C(C(=O)OC2CCC2)C(c2cccs2)NC(=O)N1 (racemic)	26	1090	24	2	–	–	–	–	–	–	–
CC1=C(c2ncc(C)o2)C(c2ccoc2)NC(=O)N1 (racemic)	14	801	21	1	–	–	–	–	–	–	–
CC1=C(C(=O)OC2CCC2)C(c2ccsc2)NC(=O)N1 (racemic)	41	405	40	3	–	–	–	–	–	–	–
CC1=C(C(=O)OCC2CC2)C(c2ccsc2)NC(=O)N1 (racemic)	46	724	39	3	–	–	–	–	–	–	–
CC1=C(C(=O)OCC2CCC2)C(c2ccsc2)NC(=O)N1 (racemic)	32	1040	48	2	–	–	–	–	–	–	–
CC1=C(C(=O)OC2CCC2)C(c2ccco2)NC(=O)N1 (racemic)	41	95.1	19	1	–	–	–	–	–	–	–
CC1=C(C(=O)SC(C)C)C(c2ccoc2)NC(=O)N1 (racemic)	2	637	9	3	–	–	–	–	–	–	–
CC1=C(C(=O)OCC2CC2)C(c2ccoc2)NC(=O)N1 (racemic)	43	426	29	3	–	–	–	–	–	–	–
CC1=C(C(=O)OCC2CCC2)C(c2ccco2)NC(=O)N1 (racemic)	22	561	42	1	–	–	–	–	–	–	–
CC1=C(C(=O)OCc2ccccc2)C(c2ccco2)NC(=O)N1C (racemic)	37	–	–	11	1740	41	–	–	–	–	–
CC1=C(C(=O)OCC2CCC2)C(c2cccs2)NC(=O)N1 (racemic)	22	2840	39	1	–	–	–	–	–	–	–
CC1=C(C(=O)CC(C)C)C(c2ccsc2)NC(=O)N1 (racemic)	19	1000	37	14	–	–	–	–	–	–	–

The remaining molecules from weak to strong by Ki (Adenosine receptor A2b), led by results:

inhibition [4] [%]	Ki (Adenosine receptor A2b) [nM]	inhibition [5] [%]	inhibition [6] [%]	Ki (Adenosine receptor A1) [nM]	inhibition [7] [%]	SMILES	Activity (PC-3 [1])	Activity (PC-3 [2])	Activity (DU-145)	Activity (PC-3 [3])	Activity (LNCaP)
30	4520	46	14	–	–	CC1=C(C(=O)OCc2ccccc2)C(c2ccsc2)NC(=O)N1C (racemic)	–	–	–	–	–
15	1890	18	19	–	–	CC1=C(C(=O)OC(C)(C)C)C(c2ccoc2)NC(=S)N1 (racemic)	–	–	–	–	–
27	1570	23	1	–	–	CC1=C(C(=O)OCC2CC2)C(c2cccs2)NC(=O)N1 (racemic)	–	–	–	–	–
20	1130	34	2	–	–	CC1=C(c2ncc(C)o2)C(c2ccsc2)NC(=O)N1 (racemic)	–	–	–	–	–
1	1010	6	1	–	–	CC1=C(C(=O)OC2CCCC2)C(c2ccoc2)NC(=O)N1 (racemic)	–	–	–	–	–
23	905	27	4	–	–	CC1=C(c2ncc(C)o2)C(c2ccco2)NC(=O)N1 (racemic)	–	–	–	–	–
6	807	1	1	–	–	CCCC(=O)C1=C(C)NC(=O)NC1c1ccco1 (racemic)	–	–	–	–	–
25	739	46	2	–	–	CC1=C(C(=O)OCC2CCC2)C(c2ccoc2)NC(=O)N1 (racemic)	–	–	–	–	–
1	659	5	5	–	–	CC1=C(C(=O)OC2CCCC2)C(c2ccsc2)NC(=O)N1 (racemic)	–	–	–	–	–
23	577	1	14	–	–	CC1=C(C(=O)OC2CCCC2)C(c2ccco2)NC(=O)N1 (racemic)	–	–	–	–	–
31	326	–	16	3090	–	CC1=C(C(=O)OCC(C)C)C(c2ccoc2)NC(=O)N1 (racemic)	–	–	–	–	–
32	307	20	1	–	–	CC1=C(C(=O)OC2CCC2)C(c2ccoc2)NC(=O)N1 (racemic)	–	–	–	–	–
6	240	16	31	–	–	CC1=C(C(=O)CC(C)C)C(c2ccco2)NC(=O)N1 (racemic)	–	–	–	–	–
36	138	29	1	–	–	CC1=C(C(=O)OCC2CC2)C(c2ccco2)NC(=O)N1 (racemic)	–	–	–	–	–
